Data reported in ChEMBL document CHEMBL1150264, “Design and microwave-assisted synthesis of novel macrocyclic peptides active at melanocortin receptors: discovery of potent and selective hMC5R receptor antagonists” (J Med Chem, 2008).
The source made the active and inactive calls. The calls are words filed in the database; no cut-off is given here.

Key:
Melanocortin receptor 3 [1] = target: T1, Melanocortin receptor 3 (Homo sapiens, UniProt P41968); test: Displacement of [125I]-[Nle4, D-Phe7]alpha-MSH from human melanocortin 3 receptor expressed in HEK293 cells at 10 uM; format: cell-based
Melanocortin receptor 3 [2] = target: T1, Melanocortin receptor 3; test: Agonist activity at human melanocortin 3 receptor expressed in HEK293 cells assessed as cAMP accumulation at 10 uM; format: functional, cell-based
Procedure, shortened: (§1)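 cAMP accumulation assay in stably transfected HEK293 cells: 0.5 mM IBMX preincubation, 3 min ligand exposure at 37 °C, [3H]cAMP/PKA binding read-out against a standard curve. The cAMP produced at 10 μM ligand is expressed as percent of that produced by 10 μM MT-II (% max effect).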

Melanocortin receptor 3 [3] = target: T1, Melanocortin receptor 3; test: Agonist activity at human melanocortin 3 receptor expressed in HEK293 cells assessed as cAMP accumulation at 10 uM realtive to MT2; format: functional, cell-based; procedure, shortened: as §1
Melanocortin receptor 5 [4] = target: T2, Melanocortin receptor 5 (Homo sapiens, UniProt P33032); test: Agonist activity at human melanocortin 5 receptor expressed in HEK293 cells assessed as cAMP accumulation at 10 uM realtive to MT2; format: functional, cell-based; procedure, shortened: as §1
Melanocortin receptor 4 [5] = target: T3, Melanocortin receptor 4 (Homo sapiens, UniProt P32245); test: Agonist activity at human melanocortin 4 receptor expressed in HEK293 cells assessed as cAMP accumulation at 10 uM; format: functional, cell-based; procedure, shortened: as §1
[6] = target: T4, Melanocyte-stimulating hormone receptor (Homo sapiens, UniProt Q01726); test: Displacement of [125I]-[Nle4, D-Phe7]alpha-MSH from human melanocortin 1 receptor expressed in HEK293 cells; format: cell-based
Procedure, shortened: (§2)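 Whole HEK293 cells stably expressing each hMCR, seeded 48 h before assay (50000 cells/well), washed in MEM with 25 mM bicarbonate. Cells incubated 40 min at 37 °C with unlabeled peptide plus [125I]-NDP-α-MSH (33.06 pM, 20000 cpm/well) in MEM, 25 mM HEPES pH 7.4, 0.2% BSA, 1 mM 1,10-phenanthroline, leupeptin, bacitracin. Cells washed, lysed with NaOH/Triton X-100, and gamma-counted. IC50 by nonlinear fit, two experiments in triplicate […].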
Target sequence in this assay (Q01726 whole entry): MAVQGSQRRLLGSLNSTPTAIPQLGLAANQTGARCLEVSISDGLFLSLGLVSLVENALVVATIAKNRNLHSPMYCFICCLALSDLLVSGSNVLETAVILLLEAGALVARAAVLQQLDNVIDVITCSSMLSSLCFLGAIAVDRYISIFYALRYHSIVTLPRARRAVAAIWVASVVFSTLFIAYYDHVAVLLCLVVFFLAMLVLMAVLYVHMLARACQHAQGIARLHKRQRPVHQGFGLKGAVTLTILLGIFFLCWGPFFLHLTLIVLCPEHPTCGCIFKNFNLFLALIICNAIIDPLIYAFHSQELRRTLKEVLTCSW

Melanocortin receptor 5 [7] = target: T2, Melanocortin receptor 5; test: Agonist activity at human melanocortin 5 receptor expressed in HEK293 cells assessed as cAMP accumulation at 10 uM; format: functional, cell-based; procedure, shortened: as §1
Melanocortin receptor 4 [8] = target: T3, Melanocortin receptor 4; test: Agonist activity at human melanocortin 4 receptor expressed in HEK293 cells assessed as cAMP accumulation at 10 uM realtive to MT2; format: functional, cell-based; procedure, shortened: as §1
[9] = target: T4, Melanocyte-stimulating hormone receptor; test: Agonist activity at human melanocortin 1 receptor expressed in HEK293 cells assessed as cAMP accumulation at 10 uM; format: functional, cell-based; procedure, shortened: as §1
Target sequence in this assay (Q01726 whole entry, looked up): as the sequence (Q01726 whole entry) above

[10] = target: T4, Melanocyte-stimulating hormone receptor; test: Agonist activity at human melanocortin 1 receptor expressed in HEK293 cells assessed as cAMP accumulation at 10 uM realtive to MT2; format: functional, cell-based; procedure, shortened: as §1
Target sequence in this assay (Q01726 whole entry, looked up): as the sequence (Q01726 whole entry) above

Melanocortin receptor 4 [11] = target: T3, Melanocortin receptor 4; test: Displacement of [125I]-[Nle4, D-Phe7]alpha-MSH from human melanocortin 4 receptor expressed in HEK293 cells at 10 uM; format: cell-based
Melanocortin receptor 5 [12] = target: T2, Melanocortin receptor 5; test: Displacement of [125I]-[Nle4, D-Phe7]alpha-MSH from human melanocortin 5 receptor expressed in HEK293 cells at 10 uM; format: cell-based
Melanocortin receptor 3 [13] = target: T1, Melanocortin receptor 3; test: Displacement of [125I]-[Nle4, D-Phe7]alpha-MSH from human melanocortin 3 receptor expressed in HEK293 cells; format: cell-based; procedure, shortened: as §2
Melanocortin receptor 3 [14] = target: T1, Melanocortin receptor 3; test: Agonist activity at human melanocortin 3 receptor expressed in HEK293 cells assessed as cAMP accumulation; format: functional, cell-based
Procedure, shortened: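 Stably transfected HEK293 cells seeded 48 h before assay (50000 cells/well), rinsed, preincubated 1 min at 37 °C in Earle's balanced salt solution with 0.5 mM IBMX, then given peptide at varying concentrations for 3 min at 37 °C. Stopped with ice-cold Tris/EDTA and boiling 7 min. cAMP measured by [3H]cAMP competition for PKA against a standard curve. EC50 by nonlinear least-squares fit, mean of two experiments in triplicate.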

[15] = target: T4, Melanocyte-stimulating hormone receptor; test: Displacement of [125I]-[Nle4, D-Phe7]alpha-MSH from human melanocortin 1 receptor expressed in HEK293 cells at 10 uM; format: cell-based
Target sequence in this assay (Q01726 whole entry, looked up): as the sequence (Q01726 whole entry) above

T2 sequence (P33032 whole entry): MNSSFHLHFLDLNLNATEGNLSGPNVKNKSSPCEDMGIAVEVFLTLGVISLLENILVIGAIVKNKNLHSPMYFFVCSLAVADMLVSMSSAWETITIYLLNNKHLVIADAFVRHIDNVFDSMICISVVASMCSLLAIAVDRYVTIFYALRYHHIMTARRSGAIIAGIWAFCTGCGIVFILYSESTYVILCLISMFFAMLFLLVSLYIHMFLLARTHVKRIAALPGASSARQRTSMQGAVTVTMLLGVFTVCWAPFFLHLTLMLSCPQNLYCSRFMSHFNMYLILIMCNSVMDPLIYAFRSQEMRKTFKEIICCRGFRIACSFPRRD
T1 sequence (P41968 whole entry): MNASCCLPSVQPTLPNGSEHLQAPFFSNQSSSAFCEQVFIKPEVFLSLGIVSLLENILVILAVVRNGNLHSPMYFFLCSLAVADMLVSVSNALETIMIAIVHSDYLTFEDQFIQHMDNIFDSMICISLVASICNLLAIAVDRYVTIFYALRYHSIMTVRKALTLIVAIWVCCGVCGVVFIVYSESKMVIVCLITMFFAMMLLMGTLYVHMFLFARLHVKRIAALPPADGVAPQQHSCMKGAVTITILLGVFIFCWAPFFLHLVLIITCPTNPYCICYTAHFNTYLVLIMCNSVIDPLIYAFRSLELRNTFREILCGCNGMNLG
T3 sequence (P32245 whole entry): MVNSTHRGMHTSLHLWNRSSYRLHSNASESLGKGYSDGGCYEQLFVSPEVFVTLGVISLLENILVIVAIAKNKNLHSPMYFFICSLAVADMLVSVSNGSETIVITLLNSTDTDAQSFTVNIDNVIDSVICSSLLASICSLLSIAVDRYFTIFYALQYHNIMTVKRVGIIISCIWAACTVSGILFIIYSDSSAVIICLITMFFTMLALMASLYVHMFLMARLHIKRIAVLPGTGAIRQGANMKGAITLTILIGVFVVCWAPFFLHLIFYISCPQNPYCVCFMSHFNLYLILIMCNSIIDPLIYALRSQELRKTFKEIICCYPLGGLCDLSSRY

Activity (Melanocortin receptor 3 [1])	Activity (Melanocortin receptor 3 [2])	Activity (Melanocortin receptor 3 [3]) [%]	Activity (Melanocortin receptor 5 [4]) [%]	Activity (Melanocortin receptor 4 [5])	IC50 [6] [nM]	Activity (Melanocortin receptor 5 [7])	Activity (Melanocortin receptor 4 [8]) [%]	Activity [9]	Activity [10] [%]	Activity (Melanocortin receptor 4 [11])	Activity (Melanocortin receptor 5 [12])	IC50 ([6]; hek293) [nM]	IC50 (Melanocortin receptor 3 [13]) [nM]	EC50 (Melanocortin receptor 3 [14]) [nM]	Activity [15]	SMILES
inactive	inactive	0	0	inactive	> 1000	inactive	0	inactive	0	inactive	inactive	–	–	–	–	N=C(N)NCCC[C@@H]1NC(=O)[C@@H](Cc2ccccc2)NC(=O)[C@H](Cc2cnc[nH]2)NC(=O)c2cc([N+](=O)[O-])ccc2SC[C@@H](C(N)=O)NC(=O)[C@H](Cc2ccccc2)NC1=O
–	–	–	–	–	–	–	–	–	–	–	–	–	> 8000	330	–	NC(=O)[C@@H]1CSc2ccc([N+](=O)[O-])cc2C(=O)N[C@@H](Cc2cnc[nH]2)C(=O)N[C@H](Cc2ccccc2)C(=O)N[C@@H](CCCN=C(N)N)C(=O)N[C@H](Cc2ccc3ccccc3c2)C(=O)N1
–	–	> 100	0	inactive	–	inactive	3	–	110	–	–	–	–	–	–	N=C(N)NCCC[C@@H]1NC(=O)[C@@H](Cc2ccccc2)NC(=O)[C@H](Cc2cnc[nH]2)NC(=O)c2cc([N+](=O)[O-])ccc2SC[C@@H](C(N)=O)NC(=O)[C@H](Cc2ccc3ccccc3c2)NC1=O
–	–	75	0	inactive	–	inactive	0	inactive	0	inactive	inactive	–	–	–	inactive	N=C(N)NCCC[C@@H]1NC(=O)[C@@H](Cc2ccccc2)NC(=O)[C@H](Cc2cnc[nH]2)NC(=O)c2cc([N+](=O)[O-])ccc2SC[C@@H](C(N)=O)NC(=O)[C@@H](Cc2ccc3ccccc3c2)NC1=O
–	inactive	0	0	inactive	–	inactive	0	–	> 100	inactive	–	–	–	–	–	N=C(N)NCCC[C@@H]1NC(=O)[C@@H](Cc2ccc3ccccc3c2)NC(=O)[C@H](Cc2cnc[nH]2)NC(=O)c2cc([N+](=O)[O-])ccc2SC[C@@H](C(N)=O)NC(=O)[C@H](Cc2c[nH]c3ccccc23)NC1=O

Continued, compound first:

SMILES	Activity (Melanocortin receptor 3 [1])	Activity (Melanocortin receptor 3 [2])	Activity (Melanocortin receptor 3 [3]) [%]	Activity (Melanocortin receptor 5 [4]) [%]	Activity (Melanocortin receptor 4 [5])	IC50 [6] [nM]	Activity (Melanocortin receptor 5 [7])	Activity (Melanocortin receptor 4 [8]) [%]	Activity [9]	Activity [10] [%]	Activity (Melanocortin receptor 4 [11])	Activity (Melanocortin receptor 5 [12])	IC50 ([6]; hek293) [nM]	IC50 (Melanocortin receptor 3 [13]) [nM]	EC50 (Melanocortin receptor 3 [14]) [nM]	Activity [15]
N=C(N)NCCC[C@@H]1NC(=O)[C@@H](Cc2ccccc2)NC(=O)[C@H]2CCCN2C(=O)c2cc([N+](=O)[O-])ccc2SC[C@@H](C(N)=O)NC(=O)[C@H](Cc2c[nH]c3ccccc23)NC1=O	inactive	inactive	0	0	inactive	–	inactive	0	inactive	0	inactive	inactive	> 1500	–	–	–
N=C(N)NCCC[C@@H]1NC(=O)[C@H](Cc2ccc(N)cc2)NC(=O)[C@H](Cc2cnc[nH]2)NC(=O)c2cc([N+](=O)[O-])ccc2SC[C@@H](C(N)=O)NC(=O)[C@H](Cc2c[nH]c3ccccc23)NC1=O	–	–	5	0	inactive	–	inactive	0	–	9	inactive	inactive	–	–	–	–
N=C(N)NCCC[C@@H]1NC(=O)[C@@H](Cc2ccccc2)NC(=O)[C@H](Cc2cnc[nH]2)NC(=O)c2cc([N+](=O)[O-])ccc2SC[C@@H](C(N)=O)NC(=O)[C@H](Cc2c[nH]c3ccccc23)NC1=O	–	–	100	100	–	–	–	100	–	100	–	–	–	–	–	–
N=C(N)NCCC[C@H]1NC(=O)[C@@H](Cc2ccccc2)NC(=O)[C@H](Cc2cnc[nH]2)NC(=O)c2cc([N+](=O)[O-])ccc2SC[C@@H](C(N)=O)NC(=O)[C@H](Cc2c[nH]c3ccccc23)NC1=O	–	inactive	0	0	inactive	–	inactive	0	inactive	0	inactive	inactive	–	> 10000	–	inactive
